Results published in ChEMBL document CHEMBL3046706, “Synthesis and quantitative structure-activity relationships of new 2,5-disubstituted-1,3,4-oxadiazoles” (2001).

Tests used:
Format in all cases: functional
Spodoptera eridania = assay: Insecticidal activity against second-instar larvae of Spodoptera eridania fed on compound-treated corn leaves measured after 5 days; conditions: 120 h
Mythimna separata [1] = assay: Insecticidal activity against second-instar larvae of Mythimna separata (Oriental armyworm) fed on compound-treated mealie leaves measured after 5 days; conditions: 120 h
Procedure, shortened: (§1)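 Second-instar Pseudaletia separata larvae were fed compound-treated mealie leaves, with fresh treated leaves added daily, at about 20 °C in a well-ventilated room. Percent mortality at 5 days was based on the number and size of live larvae relative to untreated controls. LC50 values are in μg/mL and were converted to pLC50 (−log LC50).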

Mythimna separata [2] = assay: Insecticidal activity against second-instar larvae of Mythimna separata (Oriental armyworm) fed on compound-treated mealie leaves at pLC50 measured after 5 days; procedure, shortened: as §1

Row | Structure (SMILES) | LC50 (Spodoptera eridania) [µM] | LC50 (Mythimna separata [1]) [mM] | mortality (Mythimna separata [2]) [%]
1 | Fc1cc(-c2nnc(-c3ccc(Cl)cc3Cl)o2)c(Cl)cc1Cl | 5.25 | – | –
2 | Fc1cc(-c2nnc(-c3cc(F)c(Cl)cc3Cl)o2)c(Cl)cc1Cl | 1.78 | – | –
3 | Clc1ccc(-c2nnc(-c3ccc(Cl)cc3Cl)o2)c(Cl)c1 | 10.2 | – | –
4 | Fc1cccc(-c2nnc(-c3cc(F)c(Cl)cc3Cl)o2)c1 | 51.3 | – | –
5 | Fc1cc(-c2nnc(COc3ccc(Cl)cc3Cl)o2)c(Cl)cc1Cl | – | 1.7 | –
6 | CC1(C)C(C=C(Cl)Cl)C1c1nnc(-c2cccc(F)c2)o1 (configuration not stated) | 759 | – | –
7 | CC1(C)C(C=C(Cl)Cl)C1c1nnc(-c2cc(F)c(Cl)cc2Cl)o1 (configuration not stated) | 562 | – | –
8 | Fc1cc(-c2nnc(COc3ccc(Cl)cc3)o2)c(Cl)cc1Cl | – | 0.055 | –
9 | Clc1ccc(OCc2nnc(-c3ccc(Cl)cc3Cl)o2)c(Cl)c1 | – | 0.776 | –
10 | Clc1ccc(OCc2nnc(-c3ccc(Cl)nc3)o2)cc1 | – | > 1 | 7
11 | Clc1ccc(OCc2nnc(-c3cccnc3Cl)o2)cc1 | – | > 1 | 0
12 | Fc1cccc(-c2nnc(COc3ccc(Cl)cc3)o2)c1 | – | > 1 | 0
13 | Clc1ccc(OCc2nnc(-c3ccc(Cl)cc3Cl)o2)cc1 | – | 0.0158 | –
14 | Fc1cc(-c2nnc(COc3ccccc3Cl)o2)c(Cl)cc1Cl | – | 0.0145 | –
15 | CC1(C)C(C=C(Cl)Cl)C1c1nnc(/C=C/c2ccccc2)o1 (mixture of isomers) | – | > 1 | 0
16 | CC1(C)C(C=C(Cl)Cl)C1c1nnc(-c2ccc(Cl)cc2)o1 (mixture of isomers) | – | > 1 | 0
17 | COc1ccc(-c2nnc(C3C(C=C(Cl)Cl)C3(C)C)o2)cc1 (mixture of isomers) | – | > 1 | 0
18 | CC1(C)C(C=C(Cl)Cl)C1c1nnc(-c2cccs2)o1 (mixture of isomers) | – | > 1 | 0
19 | CC1(C)[C@@H](C=C(Cl)Cl)[C@@H]1c1nnc(-c2ccc(Cl)cc2Cl)o1 (relative stereo) | – | 0.123 | –
20 | CC1(C)[C@@H](C=C(Cl)Cl)[C@@H]1c1nnc(-c2ccccc2)o1 (relative stereo) | – | 1.38 | –
